The chains are these.
B1: tRNA (parent)
chain: GUUCCGUUGGCGUAAUGGUAACGCGUCUCCCUCCUAAGGAGAAGACUGCGGGUUCGAGUCCCGUACGGAACG

Fewer inactive variants are shown than the library holds.

Variants of B1 are the subject of this series. Nature of the series: yeast fitness relative to wild type (ratio to wild type); higher = fitter; tRNA-Arg(CCU), competitive growth, 37 C, YPD. An outline of the steps:
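Variants of the tRNA-Arg(CCU) gene, chemically synthesised with a 3% per-site mutation rate at 69 sites, were placed at the native genomic locus in Saccharomyces cerevisiae. The pooled strains were competed in YPD at 37°C for 24 hours in six parallel replicates. Gene amplicons from the start population and from each end population were read by 100-nucleotide paired-end sequencing. Darwinian fitness relative to wild type came from changes in genotype frequencies; genotypes needed ≥ 100 starting reads, and estimates < 0.5 were set to 0.5.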
With GUUCCGUUGGCGUAAUGGUAACGCGUCUCCCUCCUAAGGAGUAGACUGCGGGUUCGAGGCCCGUACGGAACG [A42U U59G], the yeast fitness stood at 0.75.

In the case of GUUCCGUUGGCAUAAUGGUAACGCGUCUCCCUCCUAAGGAGAAGAUUGCGCGUUCGAGUCCCGUACGGAACG [G12A C46U G51C], the yeast fitness was at most 0.5. As for GUUCCGUUGGCGUAGUGGUAACGCGUCUCCAUCCUAAGGAGAAGACUGCGGGUUCGAGUCCCGUAGGCAACG [A15G C31A C66G G68C], the yeast fitness is 0.563. For GUUCCGUUGGCGUAAUGCUAACGUGUCUCCCUCCUAAGGUGAAGACUGCGGGUUCAAGUCCCGUGUGGAACG [G18C C24U A40U G56A A65G C66U] the value was at most 0.5; for GUUCAGUUGCCAUAAUGGUAACACGUCUCCCUCCUAAGGAGAAGACUGCGGGUUCGAGUCCCGAACGGAACG [C5A G10C G12A G23A U64A], at most 0.5; for GUUCCGUUGCCGUAAUGGUAACGCGUCUCCCUACUAAGGAGAAGACUACGGGUUCGAAUCCCGUACGGAACG [G10C C33A G48A G58A], at most 0.5. As for GUUCCGUUGGCGGAAGGGUAACGCGUCUCCGUCCUAAGGAGAAGACUGUGGGUUCGAGUCCCGUACGGAACG [U13G U16G C31G C49U], the figure is at most 0.5; as for GUUCCGUUGGCGUAAUGGUAAUGCGUCUCCCUCCUAAGGAGAAGUCUGAGGGUUCGAGUCCCGUACGGAACG [C22U A45U C49A], at most 0.5. Regarding GUUCAGUUGGUGUAAUGGUAACGCGUCUUCUUCCUAAGGAGCAGACUGCGGGUUCGAGUCCCGUACGGCACG [C5A C11U C29U C31U A42C A69C], the yeast fitness was at most 0.5. With GUUCCGGUGGCGUAAUGGUAACGCGUCUCCCUCCUAAGGAGAAGACUGCGGGUUCGGGUUCCGUACGGAACG [U7G A57G C60U], the yeast fitness worked out at 0.62.

In the case of GUUCCGUUAGCGUAAUGGUAACGCGUCUCCGUCCUAAGGAGAAGACUGCGGGUUCCAGUCCCGUAAGGAACG [G9A C31G G56C C66A], the yeast fitness was at most 0.5.

On to GUUCCGUUGGCGUAAUGGUAACGCGUCUCCCUCCUAAGGAGAAGGCUGCGGGUUCGAGUCCUGUACGGAACG [A45G C62U], for which the yeast fitness worked out at 0.968. For GUUCCAUUGGCGUUAUGGUAACGCGUCUACCUCCUAAGGAGAAGACUGAGGGUUCGAGUCCCGUACGGAACG [G6A A14U C29A C49A], the yeast fitness was at most 0.5. For GUUCCGUUGGCGUAAUGGUAACGCGUCUCCCACCUAAGGAGAAGACUGAGGGUUCGAGUCCCGUACGGAACG [U32A C49A] the value was 0.582; for GUUCCGUUGGCGUAAUGGUAACGCGUCUCCGUCCUAAGGAGAGGACUGCGAGUUCGAGUCCCGUACGGAACG [C31G A43G G51A], 0.593. For GUUCCGUUGGCGUAAUGGUAACGCGUCUCCCUCCUAAGGAGCAGACUGCAGGUUCGAGUCCCGUACGGAACG [A42C G50A] the value was 0.745; for GUUCCGUUGGCGUAAUGGUAAAGCGUCUCCCUCCUAAGGAGAAGACUGCGGGUUCGAGUCCUGUACGGAACG [C22A C62U], 0.935; for GUUCCGUUGGCGUAAUGGUAACGCGUCUCCCUCCUAAAGAGAAGACUGCGGCUUCAAGUCCCGUACGGAACG [G38A G52C G56A], 0.609. Regarding GUUCCGUUGGCCUUAUGGUAACGCGUGUCCCUCCUAAGGAGAAGUGUGCGGGUUCAAGUCCCGUACGGAACG [G12C A14U C27G A45U C46G G56A], the yeast fitness was at most 0.5. Regarding GUUCCGUUGGCGUAAUGGUAACGUGUCUCCCUCCUAAGGAGAAGUCUGCGGGUUUGAGUCCCGUACUGAACG [C24U A45U C55U G67U], the yeast fitness is at most 0.5. On to GUUCCGUUGGCGUAACGGUAACGCGUCUCCCUUCUAAGGAGAAGACUGCGGGUUCGAGUCCCGUACGGAACG [U16C C33U], for which the yeast fitness amounted to 0.686. Consider GUUCCGUUGGCGUAAUGGUAAAGCGUCUCCCUCCUAAGGAGAAGACUGCGGGUUCGAGUCCCGUAUGGAACG [C22A C66U], for which the yeast fitness is 0.982. As for GAUCCGUUGGCGUAAUGGUAACGCGUCUCCCUCCUAAGGAGAAGACUGCGGGUUCGAGUCCCAUACGGAACG [U2A G63A], the figure is 0.927; as for GUUCCGUUGGCGCAAUGGUAACGCGUCUCCCUCCUAGGGAGAAGACUGCGGGUUCGAGUCCCGUACGGAACG [U13C A37G], 0.694; as for GUUCCGUUGGCGUAAUGGUAACGCGUCUCCCUCCUAAGGAGAAGAAUGCGGGUUCGAGUCCCGUACGGCACG [C46A A69C], 0.839.

Regarding GUUCCGUUGGGGUAAUGGUAACGCGUCUCCCUCCUAAGACGAAGACUGCGGGUUCGAGUUCCGUACGUAACG [C11G G39A A40C C60U G68U], the yeast fitness is at most 0.5. GUACCGUUCGCGUAAUGGUAACGGGUCUCUCUCAUAAGGAGAAGACUGCGAGUUCGAGUCCCGUACGGAACG [U3A G9C C24G C30U C34A G51A]: the yeast fitness was at most 0.5.

On to GUUCCGUUGGCGUCAUGGUAACGCGUGUCCCUCCUAAGGAGAAGACUGCGGGUUCGAGUCUCGUACGGAGCG [A14C C27G C61U A70G], for which the yeast fitness turned out to be 0.538. As for GUUCCGUUGGCGUAAUGGUAACGGGUUUCCCUUCUAAGGAGAAGACUGCCGGUUCGAGUCCCGUGCGAAACG [C24G C27U C33U G50C A65G G68A], the figure is at most 0.5; as for GUUCCGUUGGCGUAAUGGUAACGCAUCUCCCUCCUAAGGAGACGACUGCGGGUUCGAGUCCCGUACGGAACG [G25A A43C], 0.975.

Consider GUUCCGUUGGCGUAAUGGUAACACGUCUCCCUCCUAAGGAGAAGACUGAGGGUUCGAGUCCCGUACGGAACG [G23A C49A], for which the yeast fitness was determined as 0.526. For the variant GUUCCGUUGGCGUAAUGGUAACGCAUCUCCCUCUUAAGGAGAUGACUGCGGGUUCAAGUCCCGUACGGAACG [G25A C34U A43U G56A], the yeast fitness was at most 0.5. Regarding GUUCCGUUGGCGGAAUGGUAACGCGUCUCCCUUCUAAGGAGAAGACUGCGGGUUCGAGUCCCGUACGGAACG [U13G C33U], the yeast fitness turned out to be 0.671. In the case of GUUCCGUUGGCGUAAAGGUAACGCGUUUCCCUCCUAAGGAGAAGACUGUGGGUUCGAGUCCCGUACGGAACG [U16A C27U C49U], the yeast fitness was determined as 0.61. With GUUCCGUUGGCAUAAUGGUAACGCGUCGCCCUGCUAAGGAGAAGACUGCGGGUUCGAGUCCCGUACGGUACG [G12A U28G C33G A69U], the yeast fitness is at most 0.5.

Regarding GUUCCGUUGGCGUAGUGGUAACGCGUCUGCCUCCUAAGGAGAAGACUGCGGAUUCGAGUCCCGUAUGGAACG [A15G C29G G52A C66U], the yeast fitness was 0.671.

As for GUAGCGUUGGCGUAAUGGUAACGCGUCUCCCUCCUAAGGAGAAGACUGCGGGUUCGAGUGCCGUACAGAACG [U3A C4G C60G G67A], the yeast fitness is at most 0.5. With GUUCCGUUGGCGUAAUGGUAACGCGUCUCCCUCCUCAGCAGAAGACUGCGGGUUCGAGUCCCGUCCGGAACG [A36C G39C A65C], the yeast fitness was 0.598.

Source of the values: the RNAGym collection of RNA variant scans (doi:10.1126/science.aae0568).
